Test results reported in ChEMBL document CHEMBL4033792, “Structure-Activity Relationship in Monosaccharide-Based Toll-Like Receptor 4 (TLR4) Antagonists” (J Med Chem, 2018).
Activity calls are given as the source filed them. No cut-off for these calls is given here.

Tests used:
THP-1 [1] = experiment: Cytotoxicity against human THP1 cells assessed as reduction in cell viability up to 10 uM after 24 hrs in absence of LPS by MTT asssay; assay type: cell-based; conditions: thp-1, 24 h
Method in brief: (§1)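 THP-1 monocytes in RPMI with 10% heat-inactivated FBS, used at 0.5 × 10^6 cells/mL. Cells exposed to compounds at 0–10 μM, with or without LPS (100 ng/mL), for up to 24 h. Viability read by MTT assay.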

[2] = biological target: Toll-like receptor 4 (Mus musculus) (UniProt Q9QUK6); experiment: Antagonist activity at TLR4 in mouse RAW blue cells assessed as inhibition of LPS-induced NF-kappaB activation-mediated SEAP production up to 10 uM preincubated for 30 mins followed by LPS addition measured after 16 hrs by NF-kappaB reporter gene assay
Chain of Toll-like receptor 4 (Mus musculus) (Q9QUK6 whole entry, looked up): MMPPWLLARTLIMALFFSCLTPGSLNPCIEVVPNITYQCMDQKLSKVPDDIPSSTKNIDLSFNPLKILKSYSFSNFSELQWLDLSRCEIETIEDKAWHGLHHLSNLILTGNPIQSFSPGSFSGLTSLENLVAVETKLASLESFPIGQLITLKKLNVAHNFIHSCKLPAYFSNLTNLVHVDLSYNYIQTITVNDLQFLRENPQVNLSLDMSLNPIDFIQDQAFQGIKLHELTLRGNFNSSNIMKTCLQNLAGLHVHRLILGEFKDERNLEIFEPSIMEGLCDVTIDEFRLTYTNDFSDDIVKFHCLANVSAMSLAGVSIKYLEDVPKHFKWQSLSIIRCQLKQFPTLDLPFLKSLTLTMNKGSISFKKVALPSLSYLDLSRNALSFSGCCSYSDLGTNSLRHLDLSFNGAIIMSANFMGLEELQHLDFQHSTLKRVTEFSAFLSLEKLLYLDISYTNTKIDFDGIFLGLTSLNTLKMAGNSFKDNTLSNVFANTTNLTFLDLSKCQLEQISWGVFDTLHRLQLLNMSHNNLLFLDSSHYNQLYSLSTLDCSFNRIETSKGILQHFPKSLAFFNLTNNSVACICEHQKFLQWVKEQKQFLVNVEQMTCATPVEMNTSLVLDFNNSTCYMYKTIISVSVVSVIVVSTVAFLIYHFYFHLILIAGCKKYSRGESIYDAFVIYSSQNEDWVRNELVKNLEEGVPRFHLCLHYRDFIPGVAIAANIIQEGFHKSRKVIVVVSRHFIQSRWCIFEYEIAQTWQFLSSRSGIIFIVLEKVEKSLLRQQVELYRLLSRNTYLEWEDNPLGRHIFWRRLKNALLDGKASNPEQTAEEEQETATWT

THP-1 [3] = experiment: Cytotoxicity against human THP1 cells assessed as reduction in cell viability up to 10 uM after 24 hrs in presence of LPS by MTT asssay; assay type: cell-based; conditions: thp-1, 24 h; method in brief: as §1
[4] = biological target: Toll-like receptor 4 (Mus musculus) (UniProt Q9QUK6); experiment: Agonist activity at TLR4 in mouse RAW blue cells assessed as increase in NF-kappaB activation-mediated SEAP production up to 10 uM measured after 20 hrs by SEAP reporter gene assay
[5] = Cytotoxicity against HEK-Blue cells assessed as reduction in cell viability at 10 uM after overnight incubation by MTT assay; assay type: cell-based; conditions: human
Method in brief: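 MTT viability assay in HEK-Blue hTLR4 cells seeded at 4 × 10^4/well in phenol red-free DMEM and incubated overnight. Cells then treated overnight with the highest compound concentration used in the activity assays (10 μM). MTT (5 mg/mL in PBS) added for 3 h; formazan dissolved in 0.1 N HCl/2-propanol; absorbance 570 nm. Normalized to untreated (PBS) control; mean ± SEM of three independent experiments.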

[6] = biological target: Toll-like receptor 4 (Mus musculus) (UniProt Q9QUK6); experiment: Antagonist activity at TLR4 in mouse RAW blue cells assessed as inhibition of LPS-induced NF-kappaB activation-mediated SEAP production preincubated for 30 mins followed by LPS addition measured after 16 hrs by NF-kappaB reporter gene assay
Toll-like receptor 4 = Toll-like receptor 4 (Homo sapiens, UniProt O00206); experiment: Antagonist activity at human TLR4 expressed in HEK blue cells assessed as inhibition of LPS-induced NF-kappaB activation-mediated SEAP production preincubated for 30 mins followed by LPS addition measured after overnight incubation in absence of light by NF-kappaB reporter gene assay; assay type: cell-based
Chain of Toll-like receptor 4 (O00206 whole entry): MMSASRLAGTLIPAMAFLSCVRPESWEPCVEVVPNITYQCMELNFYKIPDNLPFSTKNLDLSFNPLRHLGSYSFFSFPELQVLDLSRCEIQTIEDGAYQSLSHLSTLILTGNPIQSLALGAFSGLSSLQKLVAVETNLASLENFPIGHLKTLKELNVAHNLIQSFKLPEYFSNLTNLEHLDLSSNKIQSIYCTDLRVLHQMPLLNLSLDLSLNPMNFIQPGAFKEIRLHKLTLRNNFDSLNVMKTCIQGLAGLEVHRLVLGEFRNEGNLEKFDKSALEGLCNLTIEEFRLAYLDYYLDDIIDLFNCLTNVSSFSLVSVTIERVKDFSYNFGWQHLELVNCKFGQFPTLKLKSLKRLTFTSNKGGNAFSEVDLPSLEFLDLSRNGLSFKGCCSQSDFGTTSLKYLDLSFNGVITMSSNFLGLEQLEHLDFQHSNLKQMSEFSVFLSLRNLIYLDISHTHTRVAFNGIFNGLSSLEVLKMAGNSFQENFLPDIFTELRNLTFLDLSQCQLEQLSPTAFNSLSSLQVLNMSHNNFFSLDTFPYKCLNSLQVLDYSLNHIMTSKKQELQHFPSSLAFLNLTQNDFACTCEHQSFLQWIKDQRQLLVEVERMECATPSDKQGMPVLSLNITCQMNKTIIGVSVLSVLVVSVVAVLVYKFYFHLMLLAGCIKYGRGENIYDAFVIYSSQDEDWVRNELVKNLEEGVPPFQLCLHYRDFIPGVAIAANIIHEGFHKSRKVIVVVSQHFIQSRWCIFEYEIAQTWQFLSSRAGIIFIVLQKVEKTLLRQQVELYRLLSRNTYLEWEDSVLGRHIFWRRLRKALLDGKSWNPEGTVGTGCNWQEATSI
Method in brief: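 HEK-Blue hTLR4 cells (stably expressing hTLR4, hMD-2, hCD14 and an NF-κB/AP-1-driven SEAP reporter) seeded at 4 × 10^4/well, incubated overnight at 37 °C. Compound (in water or DMSO–H2O 1:1) added 30 min before 100 ng/mL E. coli O55:B5 LPS, then overnight incubation. Supernatant SEAP read with pNPP, 2–4 h in the dark at room temperature, OD 405 nm. Normalized to LPS alone; four-parameter logistic fit for IC50; ≥3 independent experiments.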

| inhibition [2] | Activity [4] | IC50 [6] [µM] | IC50 (Toll-like receptor 4) [µM] | inhibition (Toll-like receptor 4) | SMILES | Activity (THP-1 [1]) | Activity (THP-1 [3]) | Activity [5] |
| --- | --- | --- | --- | --- | --- | --- | --- | --- |
| inactive | Not Active | – | – | – | CCCCCCCCCCCCCCCC(=O)N[C@H]1[C@@H](OP(=O)([O-])O)O[C@H](CO)[C@@H](OP(=O)([O-])O)[C@@H]1OC(=O)CCCCCCCCCCCCCCC.[Na+].[Na+] | Non-Toxic | Non-Toxic | Non-Toxic |
| – | Not Active | 7.7 | 2 | Dose-dependent effect | CCCCCCCCCCCCCC(=O)N[C@H]1[C@@H](OP(=O)(O)O)O[C@H](CO)[C@@H](OP(=O)(O)O)[C@@H]1OC(=O)CCCCCCCCCCCCC | Non-Toxic | Non-Toxic | – |
| – | Not Active | 1.7 | 0.63 | Dose-dependent effect | CCCCCCCCCCCC(=O)N[C@H]1[C@@H](OP(=O)([O-])O)O[C@H](CO)[C@@H](OP(=O)([O-])O)[C@@H]1OC(=O)CCCCCCCCCCC.[Na+].[Na+] | Non-Toxic | Non-Toxic | Non-Toxic |

| SMILES | inhibition [2] | Activity [4] | IC50 [6] [µM] | IC50 (Toll-like receptor 4) [µM] | inhibition (Toll-like receptor 4) | Activity (THP-1 [1]) | Activity (THP-1 [3]) | Activity [5] |
| --- | --- | --- | --- | --- | --- | --- | --- | --- |
| CCCCCCCCCC(=O)N[C@H]1[C@@H](OP(=O)([O-])O)O[C@H](CO)[C@@H](OP(=O)([O-])O)[C@@H]1OC(=O)CCCCCCCCC.[Na+].[Na+] | – | Not Active | 42 | 5.45 | Dose-dependent effect | Non-Toxic | Non-Toxic | Non-Toxic |
